T cruzi repl – blocks replication of Trypanosoma cruzi | T. cruzi beta-gal in NIH3T3, luminescence, 90 h | inhibition, % (test concentration not listed) | 1.4% of 300,000 active | AID 1885;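 active = mean inhibition across valid replicates above about 55%, limit read from the data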;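 also: signal also drops with host cell toxicity which is not excluded here; 0% = plate median of DMSO wells and 100% = zero luminescence signal; higher percent means less beta-gal luminescence so fewer parasites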
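Assay system: NIH/3T3 host cells with β-galactosidase reporter T. cruzi; input: 5,000 host fibroblasts per well; compound: single 50 nL compound addition per well in DMSO; timing: ≥90 h infection period, 3 h prior cell attachment; measured by: GalScreen β-gal luminescence, detergent lysis, 60 min; evaluation: percent inhibition of parasite-derived β-gal signal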
697 NFkB inh – lowers PMA/ionomycin-induced NF-kB signal in 697 B cells; 697 B-cell NF-kB luciferase reporter, 16 h; inhibition, % at 4 µM; 0.33% of 330,000 active; AID 435022; in the data active = inhibition above about 35%
HSF1 inhib – HSF1 inhibition; NIH3T3-HGL HSE-luciferase, MG132-induced, luminescence 8 h; active compounds read low; activity change, negative = inhibition, % at 7.5 µM (by protocol); 0.77% of 300,000 active; AID 2098;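 active = more than half of replicate wells show activity change below -50%, luminescence cut by over half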;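 also: luciferase reports HSF-1 transcriptional activity via heat shock element; 0% = median of DMSO wells and -100% = zero luminescence signal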
Jurkat NFkB inh – inhibitors of the PMA/ionomycin-induced NF-kB reporter in Jurkat cells. PMA/ionomycin-induced NF-kB luciferase reporter, luminescence. inhibition, % at 4 µM. 0.53% of 330,000 active; in the data active = inhibition above about 50%
HSF-1 act – increases HSF-1 driven luciferase reporter signal. NIH3T3-HGL HSF-1 luciferase reporter, MG132, 8 h; 100% = twice DMSO control signal. activation, % at 9 µM. 1.7% of 300,000 active. AID 504408;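 active = mean replicate activation of at least 50% with a set share of replicates each reaching 50%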;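 also: 0% = median of the neutral control wells and 100% = twice that signal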
GPR7 antag – blocks human GPR7 receptor signaling | P48145 | GPR7-expressing cells, fluorescence antagonist assay | inhibition, % at 4.4 µM | 1.1% of 290,000 active | AID 1861; in the data active = inhibition above about 16%, passing the limit was not always enough;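 also: cells stimulated with the agonist NPW; 0% = agonist with vehicle and 100% = vehicle without agonist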
Target sequence (P48145 whole entry, looked up): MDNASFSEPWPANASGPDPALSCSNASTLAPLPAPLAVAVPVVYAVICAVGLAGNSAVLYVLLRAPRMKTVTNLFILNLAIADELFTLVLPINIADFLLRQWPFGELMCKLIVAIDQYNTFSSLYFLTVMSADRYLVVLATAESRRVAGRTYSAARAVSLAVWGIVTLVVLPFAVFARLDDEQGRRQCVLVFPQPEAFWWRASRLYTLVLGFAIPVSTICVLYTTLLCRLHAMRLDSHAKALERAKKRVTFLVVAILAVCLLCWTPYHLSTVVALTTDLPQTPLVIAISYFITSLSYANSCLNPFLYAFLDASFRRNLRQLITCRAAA
GPR7 antag cf – confirmation of human GPR7 antagonists | inhibition, % at 4.4 µM | shares compounds with GPR7 antag | GPR7-expressing cells, calcium fluorescence antagonist mode | 52% of 2,400 active; in the data active = inhibition above about 24%;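 also: stimulated with the GPR7 agonist NPW; 0% = agonist plus vehicle and 100% = vehicle alone without agonist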
MCHR1 antag – antagonizes human MCHR1, a GPR7 antagonist counter-screen; shares compounds with GPR7 antag; MCHR1-expressing cells, fluorescence antagonist assay; inhibition, % at 4.4 µM; 62% of 2,400 active; AID 2148; in the data active = inhibition above about 22%;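 also: 0% = vehicle with agonist and 100% = vehicle without agonist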
Starred values were filed as active, the others as inactive; ? = inconclusive; . = no result given. The list is not random: actives were taken first. Their share in the collection is about 4.8%.

SMILES	T cruzi repl	697 NFkB inh	HSF1 inhib	Jurkat NFkB inh	HSF-1 act	GPR7 antag	GPR7 antag cf	MCHR1 antag
O=C1OC(c2ccccc2)Cc2cc(C(=O)N3CCN(c4ccc(F)cc4)CC3)ccc21 (stereo not given)	.	-11	.	9	.	.	.	.
O=[N+]([O-])c1ccc(NCCNCCOc2nonc2-c2ccccc2)c([N+](=O)[O-])c1	23	-11	-1	-11	0	-2	.	.
COc1cccc(OCC(=O)Nc2ccncc2)c1	-14	11	-29	15	-44	5	.	.
Cc1cccc(-n2ncc3c(NCCCO)ncnc32)c1	-12	-106	13	-98	34	4	.	.
COc1ccc(NC(=O)CN2CCN(C(=O)N3CCOCC3)CC2)cc1	-3	-25	-5	-8	7	21	.	.
Cc1ccc2nc(C)cc(Nc3ccc([N+](=O)[O-])cc3)c2c1	-46	.	0	.	28	-7	.	.
CCc1ccc(CCC(=O)Nc2ccc(C(C)=O)cc2)o1	0	11	-4	-12	5	21*	27*	35*
CC(NC(=O)/C(C#N)=C/c1ccco1)c1ccccc1 (stereo not given)	-3	9	-4	13	-22	-8	.	.
Cc1cccc(-c2nc(=S)c3c(n2Cc2ccco2)CCCC3)c1	9	1	-2	4	11	28*	22	12
COCCSc1ccccc1C(=O)Nc1ccncc1	-4	-9	-2	-2	3	57*	-9	-12
CC[C@]12c3[nH]c4ccc(OC)cc4c3CCN1C(=O)C(CC(=O)NCc1ccco1)C[C@@H]2C(=O)N1CCN(C(=O)c2ccco2)CC1 (stereo not given in full)	.	8	.	.	.	.	.	.
C=CCn1c(SC(C)C(=O)NCc2ccc3c(c2)OCO3)nnc1C1CCCCC1 (stereo not given)	18	-27	11	-1	5	26*	32*	29*
CCOc1ccc(-c2cc(C(=O)N3CCN(C)CC3)c3ccccc3n2)cc1	4	-23	14	-54	11	-10	.	.
COc1cc(OC)cc(C(=O)N[C@H](C(=O)OCC(=O)Nc2ccc(F)c(F)c2)C(C)C)c1	1	-5	0	10	-14	21*	34*	48*
C=CC[C@@H](CC(=O)NCCO)C(=O)N[C@H](C)COC(=O)[C@@H](CC=C)Cc1ccc(F)cc1	.	-8	.	-8	.	.	.	.
Cc1[nH]c2ccc(C(=O)NCCCN(C)C3CCCCC3)cc2c1C	6	-32	4	11	-21	-7	.	.
C#C[C@]1(O)CC[C@H]2[C@@H]3CCc4cc(OC)ccc4[C@H]3CC[C@@]21C	10	-29	2	-36	-2	1	.	.
C=CCn1cc(CN2CCC(C(=O)Nc3cccc(-c4cccc(Cl)c4)c3)CC2)c(C)n1	17	1	-8	10	-3	41*	41*	58*
CCCC(=O)Nc1ccc2c(c1)Cc1ccccc1-2	-1	-97	46	-97	?	25*	14	24*
Cc1cc(NC(=O)CN2C(=O)NC(C)(c3ccc(OC(F)F)cc3)C2=O)no1 (stereo not given)	-11	1	10	-1	20	50*	51*	48*
COc1ccc(-n2c(C)cc(/C=C3\C(=N)N4N=C(CC(=O)N5CCOCC5)SC4=NC3=O)c2C)cc1	29	-27	-3	-6	1	32*	-2	15
CC(C)CC(NC(=O)C1CCC(C)CC1)C(=O)Nc1cccnc1 (stereo not given)	-8	5	-12	8	-5	28*	-13	34*
COc1ccc(-c2cnc(SCC(=O)Nc3ccc4c(c3)OCO4)n2Cc2ccco2)cc1	-9	-27	2	2	16	22*	42*	68*
Cc1ccc(N2C(=O)Nc3ccccc3S2(=O)=O)cc1Cl	2	-23	-2	-5	26	0	.	.
Cc1ccc(S(=O)(=O)N2CCC(C(=O)NNC(=O)c3ccccc3)CC2)cc1	-1	10	-10	2	-13	-12	.	.
SMILES	T cruzi repl	697 NFkB inh	HSF1 inhib	Jurkat NFkB inh	HSF-1 act	GPR7 antag	GPR7 antag cf	MCHR1 antag
Clc1cccc(CN2CCc3c([nH]c4ccccc34)C2)c1Cl	20	6	0	26	-6	50*	47*	29*
O=NN(CCc1ccncc1)c1ccc(OCc2ccccc2)cc1	72*	-18	5	40	13	25*	50*	43*
CC1CCN(CCCNC(=O)CN2C(=O)CSc3ccc(S(=O)(=O)N4CCC(C)CC4)cc32)CC1	19	-28	5	-23	32	26*	-5	-9
Cc1ccc2c(c1)N(CC(=O)OC(CC(C)C)C(=O)NC1CCCC1)C(=O)CO2 (stereo not given)	19	12	6	1	25	29*	30*	33*
COc1ccc(C)c2sc(N(CCN(C)C)C(=O)/C=C/c3cccs3)nc12	4	-2	17	-16	31	29*	38*	38*
c1ccc(N2CCN(c3nnnn3-c3ccccc3)CC2)cc1	-1	0	12	-12	12	26*	19	9
O=C(Nc1ccc(Cl)cc1)c1cccc(NC2=NC3CS(=O)(=O)CC3S2)c1 (stereo not given)	3	7	-4	9	-6	24*	-3	0
COCCn1c(SCC(=O)NNC(=O)c2ccccc2)nc2ccccc21	.	15	.	9	.	.	.	.
O=[N+]([O-])c1cccc(NC(=S)Nc2nc(-c3ccccc3Cl)cs2)c1	38	-46	-3	-23	-12	27*	42*	55*
Cn1c(Cc2cccc3ccccc23)nnc1SCc1ccc([N+](=O)[O-])cc1	17	18	-4	1	2	29*	1	15
COc1cccc(NS(=O)(=O)c2ccc(-n3cccn3)cc2)c1	11	-57	4	-12	13	2	.	.
Cc1nn(C)cc1CN1CCCC(C(=O)c2ccc(-c3ccccc3)c(F)c2)C1 (stereo not given)	42	-21	4	-7	24	9	.	.
CCCNS(=O)(=O)c1cccc(C(=O)OCc2cc(=O)oc3cc(OC)ccc23)c1	8	-23	-17	44	-16	34*	33*	57*
Nc1nnnn1CC(=O)OCc1cccc(Br)c1	-4	19	0	7	8	27*	-3	1
CC1(C)CC(=O)C=C(c2ccc3[nH]ccc3c2)C1	-12	-7	26	-24	12	.	.	.
O=C(Nc1ccccc1)Nc1ccc2snnc2c1	-6	-46	22	-56	34	25*	27*	60*

High-throughput results deposited in PubChem BioAssay by several laboratories.
